Screening results deposited in PubChem by SRMLSC.
Ecoli WT expand = growth inhibitors of wild-type E. coli, primary screen, strain BW25113, expanded library, OD600; hit rate 0.15% among 98,000; growth inhibition, % at 100 µM; OD600 absorbance;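 active = growth inhibition above about 50% at one test dose, limit read from the data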;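 also: growth measured after 20 h incubation at 37 °C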
tolC growth inh = growth inhibitors of E. coli tolC mutant, primary screen, strain BW25113 ΔtolC::kan, 384-well. OD615. growth inhibition, % at 10 µM (by protocol). hit rate 2.2% among 65,000;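 active = growth inhibition at or above a cutoff equal to the mean over every tested compound plus 3 SD, cut at about 60% in these data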;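 also: growth measured after 20 h incubation at 37 °C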
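Material: E. coli BW25113 ΔtolC::kan, tolC deletion mutant strain. Measure: percent growth inhibition. Schedule: 37 °C, 20 h exposure. Doses: single-point testing at 10 µM. Signal: A615 absorbance measurement. Buffer or medium: kanamycin-containing LB broth (50 µg/mL).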
PostGolgi yeast = phenotypic screen on post-Golgi transport, primary screen; inhibition, % at 10 µM; hit rate 0.9% among 98,000; post-Golgi transport phenotypic cell assay;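 also: yeast cells grown in 1536-well plates; yeast grown about 18 h at 30C before absorbance read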
Her2 expr inh = inhibitors of Her2 protein expression, primary screen, SKBR-3 cells, AlphaScreen, 66K library; Receptor tyrosine-protein kinase erbB-2 (Homo sapiens), P04626; SKBR-3 HER2 protein level, 18-24 h; stronger effect = lower value; HER2 level % of control, % at 10 µM; hit rate 0.69% among 65,000; AID 645, 2007;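 active = HER2 level under 5% of the carrier-only control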;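 also: lower value means stronger loss of Her2 protein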
PostGolgi ctrl = growth inhibition of yeast control strain, primary screen, counter-screen for post-Golgi transport modulator project; efflux-deficient yeast background strain, growth absorbance A615, 16 h; hit rate 5% among 98,000; inhibition, % at 10 µM; AID 738, 2007
A number is an active result; 0 = inactive; - = no result shown. Compounds with a hit are over-represented: about 6.6% of the library has one in this group of screens. Rule as the data show it, unless noted: active = inhibition above about 30%; inactive = the rest.

SMILES	Ecoli WT expand	tolC growth inh	PostGolgi yeast	Her2 expr inh	PostGolgi ctrl
O=C(Nc1nnc(-c2cccs2)o1)c1ccco1	0	0	0	0	0
Cc1ccc(Nc2nc(Nc3ccc(C)cc3)nc(SC3=NCCS3)n2)cc1	0	-	0	-	38.4
Cc1cc2ccccc2n1CCNC(=O)c1cccs1	0	0	0	0	0
O=C(NN=C1CCCC1)C(=O)Nc1cccc(C(F)(F)F)c1	0	-	0	-	0
CCn1nnc(NC(=O)CSc2ccc(Cl)cc2)n1	0	0	0	0	0
O=S(=O)(c1ccc(-c2csc(-c3cccnc3)n2)cc1)N1CCCCC1	0	0	0	0	40.7
CCCCNC(=S)Nc1ccccc1F	0	-	0	-	0
O=c1c2ccccc2oc2nc3ccn(Cc4ccncc4)c(=O)c3cc12	0	-	0	-	0
CCc1cc(-c2n[nH]c(C)c2Oc2ccc(C(C)C)cc2)c(O)cc1O	0	-	0	-	87.2
CC(Oc1ccccc1)C(=O)Nc1cccc(-c2nc3ccccc3[nH]2)c1 (configuration not stated)	0	-	0	-	0
COc1ccc(-c2c3c(nc4sc5c(Cl)nc(C)nc5c24)CCC3)cc1	0	-	0	-	0
CN(C)S(=O)(=O)c1ccc(NC(=O)N2CCN(c3ccccc3)CC2)cc1	0	-	0	-	0
c1ccc(COc2ccc(CN3CCN(c4ccccn4)CC3)cc2)cc1	0	-	73	-	0
O=C(C#Cc1ccccc1)c1cccc([N+](=O)[O-])c1	0	-	0	-	48
COc1cc(S(=O)(=O)NCc2cccnc2)c(OC)cc1Br	0	-	0	-	0
O=C(C1CCCN(S(=O)(=O)Cc2ccccc2)C1)N1CCc2ccccc21 (configuration not stated)	0	0	0	0	0
Cc1cccnc1NC1(C(F)(F)F)N=C(c2ccccc2)NC1=O (configuration not stated)	0	-	0	-	0
CCC(=O)Oc1ccc(C(=O)Nc2ccc3c(c2)C(=O)N(C2CCCCC2)C3=O)cc1	0	-	0	-	0
CC(=O)Nc1nnc(SCC(=O)NC(C)(C)C)s1	0	0	0	0	31.8
O=S(=O)(c1ccc(Cl)c(Cl)c1)c1snnc1-c1ccccc1	0	-	0	-	52
C1=C(CCNC2=NCCCCC2)CCCC1	0	0	0	0	31.9
Cc1nc2c(C#N)c(C)[nH]n2c(=O)c1Cc1ccccc1	0	-	0	-	37
O=C(CSc1ccc2nnc(-c3ccccn3)n2n1)N1CCN(c2ccccc2)CC1	0	0	0	0	0
CCC(Oc1ccccc1)C(=O)Nc1nnc(C)s1 (configuration not stated)	0	0	0	0	31.0
CNC(=O)c1c(C)nc(SCC(=O)NCc2ccc(OC)cc2)c(C#N)c1-c1ccco1	0	0	0	-33	0
SMILES	Ecoli WT expand	tolC growth inh	PostGolgi yeast	Her2 expr inh	PostGolgi ctrl
O=C(Nc1ccc2c(c1)OCO2)c1ccc(COc2ccc3c(c2)CCC3)o1	0	72.2	0	0	0
Cc1cc(C(=O)Nc2sc3c(c2C#N)CCC(C)C3)cs1 (configuration not stated)	0	0	0	0	0
Fc1ccccc1OCCSc1nnnn1-c1ccccc1	0	0	0	0	0
N#CCSc1nnc(CNc2cccc(Cl)c2)o1	0	0	0	0	0
CCN(CC)CCN(Cc1cc2cc(C)ccc2[nH]c1=O)C(=O)Nc1ccccc1OC	0	0	0	0	0
O=C(CCN1C(=O)C2C3C=CC(C3)C2C1=O)Nc1c(F)cccc1F (configuration not stated)	0	0	0	0	39.3
CCc1nc2oc3cc(OC)ccc3c(=O)c2c(=O)n1Cc1ccco1	0	0	0	0	0
Clc1cccc(NCc2nnc(SCc3ccccc3)o2)c1	0	99	0	0	0
CCOC(=O)C1CCN(C(=O)C2CCN(S(=O)(=O)c3cccc4cccnc34)CC2)CC1	0	0	0	0	32
Cc1cc(S(=O)(=O)Nc2c(C(=O)O)[nH]c3ccccc23)ccc1F	0	0	0	0	0
COc1cccc(/C=N/NC(=O)c2nc(-c3ccccc3)cc(-c3ccccc3)n2)c1	0	-	0	-	0
CN1CCN(Cn2cc(/C=C/C(=O)c3ccccc3)c3ccccc32)CC1	0	-	0	-	34
O=c1ccc(/C=C/c2ccccc2)nn1Cc1ccccc1Cl	0	-	0	-	41
CCCCn1c(=O)[nH]c2ccccc21	0	0	0	0	0
